Source: ChEMBL document CHEMBL1138321, “Asymmetric synthesis of conformationally constrained fingolimod analogues--discovery of an orally active sphingosine 1-phosphate receptor type-1 agonist and receptor type-3 antagonist” (J Med Chem, 2007)
Calls of active or inactive are those of the source. No cut-off for these calls is given here.

Assays:
[1] = molecular target: Sphingosine 1-phosphate receptor 3 (Homo sapiens) (UniProt Q99500); assay: Antagonist activity at human S1P3 receptor expressed in CHOK1 cells assessed as effect on calcium mobilization; format: functional, cell-based; details: CHO-K1
Sequence of Sphingosine 1-phosphate receptor 3 (Homo sapiens) (Q99500 whole entry): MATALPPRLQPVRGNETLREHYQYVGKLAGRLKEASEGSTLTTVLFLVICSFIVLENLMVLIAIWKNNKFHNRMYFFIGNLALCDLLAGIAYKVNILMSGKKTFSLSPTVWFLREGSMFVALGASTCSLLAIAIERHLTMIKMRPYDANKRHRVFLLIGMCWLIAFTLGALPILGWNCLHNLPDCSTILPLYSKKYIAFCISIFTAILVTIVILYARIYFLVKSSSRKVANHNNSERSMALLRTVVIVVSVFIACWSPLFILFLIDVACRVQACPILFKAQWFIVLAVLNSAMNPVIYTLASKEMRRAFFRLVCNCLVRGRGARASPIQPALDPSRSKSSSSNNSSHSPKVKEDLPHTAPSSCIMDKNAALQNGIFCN
In short: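 Calcium mobilization in a FACS-isolated clonal CHO K1 line stably expressing HA-tagged human S1P3, loaded with a calcium-sensitive dye. Concentration-effect curves for the agonist were run with and without 1 μM test phosphate. There were eight points in triplicate (SEM), and three independent experiments.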

[2] = molecular target: Sphingosine 1-phosphate receptor 3 (Homo sapiens) (UniProt Q99500); assay: Agonist activity at human S1P3 receptor expressed in CHOK1 cells; format: functional, cell-based; details: CHO-K1
In short: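 Human S1P3 with N-terminal HA tag, stably expressed in a FACS-isolated clonal CHO K1 line. Confluent monolayers were washed and loaded with a calcium-sensitive fluorescent dye, and calcium transients were monitored on compound addition. Eight-point concentration-effect curves were run in triplicate and presented as SEM.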

[3] = molecular target: T1, Sphingosine kinase 2 (Mus musculus) (UniProt Q9JIA7); assay: Substrate activity at mouse Sphk2 expressed in HEK293T cells; details: HEK-293T
T1 sequence (whole entry): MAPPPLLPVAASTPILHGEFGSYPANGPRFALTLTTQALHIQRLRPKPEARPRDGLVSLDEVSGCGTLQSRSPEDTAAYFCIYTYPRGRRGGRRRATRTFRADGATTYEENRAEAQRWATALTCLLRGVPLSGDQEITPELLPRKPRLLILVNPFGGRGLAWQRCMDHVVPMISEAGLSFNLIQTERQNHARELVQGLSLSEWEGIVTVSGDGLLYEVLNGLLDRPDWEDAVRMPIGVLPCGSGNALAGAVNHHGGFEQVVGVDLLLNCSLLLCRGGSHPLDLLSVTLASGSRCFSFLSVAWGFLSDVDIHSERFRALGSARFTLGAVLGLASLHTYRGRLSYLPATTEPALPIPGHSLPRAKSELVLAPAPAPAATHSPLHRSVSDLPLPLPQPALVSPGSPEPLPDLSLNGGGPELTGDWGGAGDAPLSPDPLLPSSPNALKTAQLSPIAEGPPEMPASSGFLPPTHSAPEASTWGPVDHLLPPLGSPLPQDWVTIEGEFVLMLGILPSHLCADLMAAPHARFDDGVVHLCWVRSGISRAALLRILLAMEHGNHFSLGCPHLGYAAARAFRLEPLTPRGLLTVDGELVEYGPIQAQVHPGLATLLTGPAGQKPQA

[4] = molecular target: Sphingosine 1-phosphate receptor 2 (Homo sapiens) (UniProt O95136); assay: Activity at S1P2 receptor
Sequence of Sphingosine 1-phosphate receptor 2 (Homo sapiens) (O95136 whole entry): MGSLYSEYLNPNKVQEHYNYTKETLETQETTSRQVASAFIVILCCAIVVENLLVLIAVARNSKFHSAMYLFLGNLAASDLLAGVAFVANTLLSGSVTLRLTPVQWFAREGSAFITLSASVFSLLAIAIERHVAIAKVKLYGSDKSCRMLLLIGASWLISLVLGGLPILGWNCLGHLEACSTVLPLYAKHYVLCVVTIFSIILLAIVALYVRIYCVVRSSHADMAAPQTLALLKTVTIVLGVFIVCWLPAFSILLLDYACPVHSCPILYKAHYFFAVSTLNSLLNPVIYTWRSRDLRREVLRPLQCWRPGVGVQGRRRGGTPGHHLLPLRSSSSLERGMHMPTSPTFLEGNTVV

[5] = molecular target: T2, Sphingosine 1-phosphate receptor 4 (Homo sapiens) (UniProt O95977); assay: Activity at S1P4 receptor
T2 sequence (whole entry): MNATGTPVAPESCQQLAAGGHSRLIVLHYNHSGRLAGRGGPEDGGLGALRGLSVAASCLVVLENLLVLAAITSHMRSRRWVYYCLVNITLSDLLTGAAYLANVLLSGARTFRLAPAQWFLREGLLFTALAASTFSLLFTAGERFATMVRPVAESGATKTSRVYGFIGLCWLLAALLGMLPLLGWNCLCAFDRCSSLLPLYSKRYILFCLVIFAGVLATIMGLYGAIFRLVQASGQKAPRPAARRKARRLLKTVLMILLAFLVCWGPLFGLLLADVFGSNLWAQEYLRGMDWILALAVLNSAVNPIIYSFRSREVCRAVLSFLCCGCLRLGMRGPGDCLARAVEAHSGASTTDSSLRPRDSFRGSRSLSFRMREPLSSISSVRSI

Mus musculus [6] = assay: Induction of lymphopenia in C57B1/6J mouse at 1 mg/kg, po after 8 days; format: functional, organism-based; parameters: dose 1 mg/kg
In short: (§1)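 Female C57Bl/6j mice (n=3 per group) received a single oral gavage of 1 mg/kg in 2% hydroxypropyl β-cyclodextrin on day 0. Blood was drawn from the orbital sinus under light anesthesia on the indicated days. Total lymphocytes were counted on a Hemavet 950 blood analyzer.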

Mus musculus [7] = assay: Induction of lymphopenia in C57B1/6J mouse at 1 mg/kg, po after 48 hrs; format: functional, organism-based; parameters: dose 1 mg/kg; in short: as §1

| Compound | Activity [1] | Activity [2] | Activity [3] | also measured |
| --- | --- | --- | --- | --- |
| CCCCCCCCc1ccc([C@@H]2CC[C@](N)(COP(=O)(O)O)C2)cc1 | inactive | inactive |  |  |
| CCCCCCCCc1ccc(C2CCC(N)(COP(=O)(O)O)C2)cc1 (configuration not stated) |  |  |  | Activity [4]: inactive; Activity [5]: Active |
| CCCCCCCCc1ccc([C@@H]2CC[C@](N)(CO)C2)cc1 |  |  | Active | Activity (Mus musculus [6]): Active; Activity (Mus musculus [7]): Active |
| CCCCCCCCc1ccc([C@H]2CC[C@](N)(CO)C2)cc1 |  |  | Active | Activity (Mus musculus [7]): Active |

Now from value to compound, other results behind:

| Activity [1] | Activity [2] | Activity [3] | Compound | also measured |
| --- | --- | --- | --- | --- |
| Active | inactive |  | CCCCCCCCc1ccc([C@H]2CC[C@](N)(COP(=O)(O)O)C2)cc1 |  |
| Active | inactive |  | CCCCCCCCc1ccc([C@@H]2CC[C@@](N)(COP(=O)(O)O)C2)cc1 |  |
|  |  | inactive | CCCCCCCCc1ccc([C@H]2CC[C@@](N)(CO)C2)cc1 |  |
| Active | inactive |  | CCCCCCCCc1ccc([C@H]2CC[C@@](N)(COP(=O)(O)O)C2)cc1 |  |
|  |  | inactive | CCCCCCCCc1ccc([C@@H]2CC[C@@](N)(CO)C2)cc1 |  |
